The values that follow come from ChEMBL document CHEMBL1124649, “Platelet activating factor antagonists: synthesis and structure-activity studies of novel PAF analogues modified in the phosphorylcholine moiety” (J Med Chem, 1989).

Common to all, as to assay type: functional
Experiment [1] relates to Rattus norvegicus. The experiment in a line: Compound was evaluated for the percent inhibition of the platelet activating factor (PAF) hypotension, after 5 min of intravenous injection of 0.1 mg/kg in rat.
Experiment [2] concerns Rattus norvegicus. The experiment in a line: Compound was evaluated for the percent inhibition of the platelet activating factor (PAF) hypotension, after 60 min of intravenous injection of 0.1 mg/kg in rat. To be noted: 1 h.
In experiment [3] the test system is Mus musculus. Put plainly: Time course of protecting effect on PAF-induced death in mice, at the dose of 1 mg/kg after 8 hr. In outline:
(§1)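 Conscious male ICR-Jcl mice, 5-7 weeks old. Drug dissolved in saline (0.1 mL/10 g) given into the tail vein 8 or 24 h before PAF (50 μg/kg, iv); saline-only controls. Death defined as cessation of respiration. Survival rate recorded 60 min after PAF. 16 mice per compound, 142 controls; χ2 test versus control.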

In experiment [4] the test system is Rattus norvegicus. The experiment in a line: Compound was evaluated for the percent inhibition of the platelet activating factor (PAF) hypotension, after 120 min of intravenous injection of 0.1 mg/kg in rat. The conditions noted are these: 2 h.
The subject of experiment [5] is Mus musculus. Put plainly: Time course of protecting effect on PAF-induced death in mice, at the dose of 1 mg/kg after 24 hr. In outline: as §1
The test system of experiment [6] is Rattus norvegicus. Put plainly: Compound was evaluated for the percent inhibition of the platelet activating factor (PAF) hypotension, after 60 min of intravenous injection of 1 mg/kg in rat. To be noted: 1 h.
The subject of experiment [7] is Rattus norvegicus. The experiment in a line: Compound was evaluated for the percent inhibition of the platelet activating factor (PAF) hypotension, after 120 min of intravenous injection of 1 mg/kg in rat. To be noted: 2 h.
Experiment [8] deals with Rattus norvegicus. The experiment in a line: Compound was evaluated for the percent inhibition of the platelet activating factor (PAF) hypotension, after 5 min of intravenous injection of 1 mg/kg in rat.

As a reminder, the inhibition in vivo is how much of the control response was suppressed. Read a high inhibition in vivo as strong suppression. As to `CCCCCCCCCCCCCCCCCCNC(=O)OCC(COC(=O)N(Cc1csc[n+]1CC)C(C)=O)OC` (stereo not given), the values for the inhibition in vivo at 0.1 mg/kg in experiment [1], in experiment [2] and in experiment [4] were 100%, 40% and 14%, respectively. In addition, the survival at 1 mg/kg in experiment [3] was determined as 75%; in experiment [5], 25%.
Regarding `CCCCCCCCCCCCCCCCCCNC(=O)OCC(COC(=O)N(Cc1scc[n+]1CC)C(C)=O)OC` (stereo not given), the inhibition in vivo at 0.1 mg/kg in experiment [1] was found to be 100%; in experiment [2], 3%; in experiment [4], 0%.
Take `CCCCCCCCCCCCCCCCCCNC(=O)OCC(COC(=O)N(Cc1cccc[n+]1C)C(C)=O)OC` (stereo not given): the inhibition in vivo at 1 mg/kg in experiment [6] came to 39%; in experiment [7], 33%; in experiment [8] it was 82%.
In the same order, the values of `CCCCCCCCCCCCCCCCCCNC(=O)OCC(COC(=O)N(Cc1csc[n+]1C)C(C)=O)OC` (stereo not given) are 29%, 4% and 92%.
In the case of `CCCCCCCCCCCCCCCCCCNC(=O)OCC(COC(=O)N(Cc1scc[n+]1C)C(C)=O)OC` (stereo not given), the inhibition in vivo at 0.1 mg/kg in experiment [1] was determined as 43%; in experiment [2], 6%; in experiment [4], 0%. Moreover, the inhibition in vivo at 1 mg/kg in experiment [6] was determined as 100%; in experiment [7], 30%; in experiment [8], 100%.
Take `CCCCCCCCCCCCCCCCCCNC(=O)OCC(COC(=O)N(Cc1cccc[n+]1CCCC)C(C)=O)OC` (stereo not given): the inhibition in vivo at 1 mg/kg is 0% in experiment [6] and 100% in experiment [8].
`CCCCCCCCCCCCCCCCCCNC(=O)OCC(COC(=O)N(Cc1cccc[n+]1CCC)C(C)=O)OC` (stereo not given): the inhibition in vivo at 0.1 mg/kg was 45% in experiment [1] and 0% in experiment [2].
For `CCCCCCCCCCCCCCCCCCNC(=O)OC[C@H](COC(=O)N(Cc1cccc[n+]1CC)C(C)=O)OC`, the inhibition in vivo at 0.1 mg/kg amounted to 100% in experiment [1], 36% in experiment [2] and 20% in experiment [4].
Taken in the same sequence, the figures for `CCCCCCCCCCCCCCCCCCNC(=O)OC[C@@H](COC(=O)N(Cc1cccc[n+]1CC)C(C)=O)OC` were 100%, 54% and 17%.
Turning to `CCCCCCCCCCCCCCCCCCNC(=O)OCC(COC(=O)N(Cc1cccc[n+]1CC)C(C)=O)OC` (stereo not given) [CV-6209], the values for the inhibition in vivo at 0.1 mg/kg in experiment [1], in experiment [2] and in experiment [4] were 100%, 55% and 34%, respectively. In addition, the survival at 1 mg/kg in experiment [3] stood at 100%; in experiment [5], 69%.
